Consider 14 molecules from ChEMBL document CHEMBL1123806, “Effects of derivatives of kahweol and cafestol on the activity of glutathione S-transferase in mice” (1987).

Experiment [1] concerns the target T1, Glutathione S-transferase Mu 1 (Mus musculus) (UniProt P10649).
T1 sequence (whole entry): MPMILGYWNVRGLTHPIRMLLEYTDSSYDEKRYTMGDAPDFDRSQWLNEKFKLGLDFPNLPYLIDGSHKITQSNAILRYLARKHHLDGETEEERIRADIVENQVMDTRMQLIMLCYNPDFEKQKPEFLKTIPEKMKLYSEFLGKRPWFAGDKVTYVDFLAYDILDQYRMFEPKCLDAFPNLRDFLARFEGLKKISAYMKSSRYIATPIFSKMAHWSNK
The experiment in a line: GST activity in the cytosols of liver of ICR/Ha mice, using 1-Chloro-2,4-dinitrobenzene as substrate. The experiment is classed as functional, tissue-based. A digest of the protocol:
(§1)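 Mice (6-8 wk, groups of 4-5, semipurified diet) dosed po once daily for 3 days with 10 μmol in 0.2 mL cottonseed oil/10% ethanol. Vehicle-only controls. Killed 24 h after the last dose. Tissue homogenized in phosphate buffer pH 7.5, then spun at 100000g for 1 h to give cytosol. CDNB conjugation read at 340 nm, 30 °C, pH 6.5 phosphate, 5 mM GSH, 1 mM CDNB. Units µmol/min/mg protein, mean ± SD; ratio = treated/control.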

The target in experiment [2] is T1, Glutathione S-transferase Mu 1 (Mus musculus). The experiment in a line: Ratio is the compound /control(Specific activity in small bowel mucosa(GST)). The experiment is classed as functional. A digest of the protocol:
as §1

Experiment [3] in a line: Ratio is the compound /control(SH level in liver). The experiment is classed as functional, Mus musculus. A digest of the protocol:
(§2)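 Same dosing: 10 μmol po daily for 3 days in cottonseed oil/10% ethanol, vehicle controls, tissues taken 24 h after the last dose. Homogenate (phosphate pH 7.5) used at once. Ellman method: equal volume 4% sulfosalicylic acid, then supernatant plus 9 volumes of 0.1 mM DTNB in 0.1 M phosphate pH 8.0. Read spectrophotometrically. Units µmol SH/g tissue, mean ± SD; ratio = treated/control.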

The species named for experiment [4] is Mus musculus. The experiment in a line: Ratio is the compound /control(SH in small bowel mucosa). The experiment is classed as functional. A digest of the protocol: as §2
Experiment [5] has as its target T1, Glutathione S-transferase Mu 1 (Mus musculus). Nature of the experiment: Ratio is the compound /control(Specific activity in liver(GST)). Type of experiment: functional, tissue-based. A digest of the protocol:
as §1

A short description of experiment [6]: Tissue acid-soluble sulfhydryl levels of liver of ICR/Ha mice. The experiment is classed as functional, Mus musculus. A digest of the protocol:
as §2

For experiment [7], the species on record is Mus musculus. The experiment in a line: Tissue acid-soluble sulfhydryl levels of small bowel mucosa of ICR/Ha mice. The experiment is classed as functional. A digest of the protocol:
as §2

For experiment [8], the species on record is Mus musculus. Nature of the experiment: GST activity in the cytosols of small bowel mucosa of ICR/Ha mice was determined by using 1-Chloro-2,4-dinitrobenzene as the substrate. Type of experiment: functional. A digest of the protocol: as §1
Experiment [9] has as its target T1, Glutathione S-transferase Mu 1 (Mus musculus). The experiment in a line: GST activity in the cytosols of the forestomach of ICR/Ha mice was determined by using 1-Chloro-2,4-dinitrobenzene as the substrate. The experiment is classed as functional, tissue-based. As to conditions: Stomach. A digest of the protocol:
as §1

Experiment [10] shares this target. The experiment in a line: Ratio is the compound /control(Specific activity in forestomach). The experiment is classed as functional, tissue-based. As to conditions: Stomach. A digest of the protocol: as §1
The target is the same in experiment [11]. Nature of the experiment: GST activity in the cytosols of the lung of ICR/Ha mice was determined by using 1-Chloro-2,4-dinitrobenzene as the substrate. Type of experiment: functional. A digest of the protocol: as §1
The species entered for experiment [12] is Mus musculus. Nature of the experiment: GST activity in the cytosols of small bowel mucosa of ICR/Ha mice was determined by using 1-Chloro-2,4-di nitrobenzene as the substrate. The experiment is classed as functional. A digest of the protocol: as §1
The species named for experiment [13] is Mus musculus. The experiment in a line: Tissue acid-soluble sulfhydryl levels of small bowel mucosa of ICR/Ha mice. Type of experiment: functional. A digest of the protocol:
as §2

The target of experiment [14] is T1, Glutathione S-transferase Mu 1 (Mus musculus). Nature of the experiment: Ratio is the compound /control(Specific activity in lung). Type of experiment: functional. A digest of the protocol: as §1
For experiment [15] the target is unchanged. The experiment in a line: GST activity in the cytosols of small bowel mucosa of ICR/Ha mice was determined by using 1-Chloro-2,4-di nitrobenzene as the substrate. The experiment is classed as functional. A digest of the protocol:
as §1

Experiment [16] can be described thus: Tissue acid-soluble sulfhydryl levels of liver of ICR/Ha mice. Type of experiment: functional, Mus musculus. A digest of the protocol: as §2

For the molecule `CC(=O)OC[C@@]1(O)C[C@@]23CCC4C5=C(CC[C@@]4(C)C2CCC1C3)OCC5` (stereo partly specified), in [1], the Specific activity (uM min-1 (mg of protein)-1) was 1.27. The Ratio came to 1 in experiment [2], 1.55 in [3], 1.2 in experiment [4] and 1.08 in experiment [5]. Further, the figures for the SH level in [6] and in experiment [7] were 15.6 µM/g and 7.1 µmol/g, respectively. Also, the Specific activity in [8] is 0.41 uM min-1 (mg of protein)-1.
Regarding `C[C@@]12CCc3occc3C1CC[C@]13CC(O)C(CCC12)C3` (stereo partly specified), the Specific activity (uM min-1 (mg of protein)-1) in [9] worked out at 0.91; in experiment [1] it was 2.54; in experiment [11], 0.2. Moreover, the Ratio in [2] stood at 4.2; in experiment [3], 1.7; in experiment [10], 1.2; in [4], 2.2; in [5], 1.5; in experiment [14] it was 0.8. The Specific activity in [12] is listed as 1.52 uM min-1 (mg of protein)-1. Further, the SH level in [13] was 11.9 µmol/g; in experiment [6] it was 12.8 µM/g.
Molecule `CC(=O)OC[C@@]1(O)C[C@@]23CC[C@@H]4c5ccoc5CC[C@@]4(C)[C@@H]2CC[C@@H]1C3` [CAFESTOL ACETATE] displayed a Specific activity (uM min-1 (mg of protein)-1) in experiment [1] of 3.24. The Ratio in experiment [2] turned out to be 7.5; in experiment [3], 1.41; in experiment [4], 2; in experiment [5], 2.74. Further, the SH level in experiment [6] turned out to be 14.3 µM/g; in [7], 12 µmol/g. Besides, the Specific activity in experiment [8] is reported as 3 uM min-1 (mg of protein)-1.
`C[C@@]12CCc3occc3C1CC[C@]13CC(=O)C(CCC12)C3` (stereo partly specified): the Specific activity (uM min-1 (mg of protein)-1) stood at 0.88 in [9], 2.85 in experiment [1], 0.29 in experiment [11] and 2.06 in experiment [15]. Besides, the Ratio in experiment [2] came out at 5.7; in experiment [3] it was 1.8; in [10], 1.2; in experiment [4], 1.9; in [5], 1.7; in experiment [14] it was 1.1. The SH level worked out at 13.3 µM/g in [6] and 10.3 µmol/g in [7].
Consider `C[C@@]12C=Cc3occc3C1CC[C@]13CC(O)C(CCC12)C3` (stereo partly specified), for which the Specific activity (uM min-1 (mg of protein)-1) is 1.01 in experiment [9], 3.57 in experiment [1], 0.23 in [11] and 1.72 in experiment [15]. Besides, the Ratio turned out to be 5.7 in [2]; 1.1 in [3]; 1.5 in experiment [10]; 1.7 in experiment [4]; 2.5 in experiment [5]; 0.8 in experiment [14]. The SH level in experiment [16] was determined as 9.5 µM/g; in experiment [13], 10.9 µmol/g.
Consider `CC1(O)C[C@@]23CCC4c5ccoc5CC[C@@]4(C)C2CCC1C3` (stereo partly specified), for which the Specific activity (uM min-1 (mg of protein)-1) in experiment [9] stood at 0.76; in [1] it was 2.26; in experiment [11] it was 0.27. Further, the Ratio in experiment [2] turned out to be 3.6; in experiment [3], 2.1; in [10], 1; in experiment [4] it was 1.6; in experiment [5], 1.4; in [14], 1. Also, the Specific activity in experiment [12] was 1.3 uM min-1 (mg of protein)-1. For the same molecule, the SH level in experiment [13] is 8.6 µmol/g; in [6], 16.3 µM/g.
For the molecule `CC(=O)OC1C[C@@]23CCC4c5ccoc5CC[C@@]4(C)C2CCC1C3` (stereo partly specified), the Specific activity (uM min-1 (mg of protein)-1) in experiment [9] turned out to be 0.83; in experiment [1], 2.24; in [11] it was 0.29; in [15], 1.83. Further, the Ratio in experiment [2] was found to be 5.1; in [3], 1.8; in experiment [10], 1.1; in experiment [4], 1.5; in [5], 1.3; in [14], 1.1. Moreover, the SH level in experiment [6] stood at 13.3 µM/g; in experiment [7], 8.3 µmol/g.
In the case of `CC(=O)OC1C[C@@]23CCC4c5ccoc5C=C[C@@]4(C)C2CCC1C3` (stereo partly specified), the Specific activity (uM min-1 (mg of protein)-1) in [9] is 0.94; in experiment [1] it was 3.68; in [11], 0.3; in experiment [15] it was 2.06. Also, the Ratio in [2] stood at 6.9; in experiment [3], 1.1; in experiment [10], 1.4; in [4], 1.7; in experiment [5] it was 2.6; in experiment [14] it was 1. Moreover, the SH level stood at 10.1 µM/g in [16] and 10.8 µmol/g in experiment [13].
Turning to `C[C@@]12C=Cc3occc3C1CC[C@]13CC(=O)C(CCC12)C3` (stereo partly specified), the Specific activity (uM min-1 (mg of protein)-1) in [9] came out at 1.05; in experiment [1] it was 3.67; in experiment [11] it was 0.28; in experiment [15], 1.84. For the same molecule, the Ratio came to 6.1 in experiment [2]; 1.3 in [3]; 1.6 in experiment [10]; 1.6 in experiment [4]; 2.6 in experiment [5]; 1 in experiment [14]. The SH level in [6] was found to be 11.8 µM/g; in experiment [7] it was 10.4 µmol/g.
Molecule `C[C@@]12CCC3=C(CCO3)C1CC[C@@]13CC(CCC12)[C@@](O)(CO)C3` (stereo partly specified) came in with a Specific activity (uM min-1 (mg of protein)-1) in [1] of 1.22. Further, the Ratio in experiment [2] is 1.1; in experiment [3], 1.18; in experiment [4] it was 1.1; in experiment [5], 1.04. For the same molecule, the SH level in experiment [6] was 11.9 µM/g; in experiment [7] it was 6.5 µmol/g. In addition, the Specific activity in experiment [8] is reported as 0.42 uM min-1 (mg of protein)-1.
As to `C[C@@]12C=Cc3occc3C1CC[C@@]13CC(CCC12)C(O)(CO)C3` (stereo partly specified), the Specific activity (uM min-1 (mg of protein)-1) in experiment [9] amounted to 1.4; in experiment [1] it was 4.3; in experiment [11], 0.29; in experiment [15], 2.21. The Ratio in experiment [2] turned out to be 7.3; in experiment [3] it was 1.5; in experiment [10], 2.1; in experiment [4], 2.1; in [5] it was 3; in [14], 1. Besides, the SH level in experiment [6] turned out to be 13 µM/g; in experiment [7], 13.1 µmol/g.
Regarding `C[C@@]12CCc3occc3C1CC[C@]13CCC(CCC12)C3` (stereo partly specified), the Specific activity (uM min-1 (mg of protein)-1) amounted to 0.85 in experiment [9], 2.62 in [1] and 0.33 in experiment [11]. Further, the Ratio worked out at 2.6 in experiment [2]; 1.7 in experiment [3]; 1.1 in experiment [10]; 1.6 in [4]; 1.6 in experiment [5]; 1.3 in [14]. Moreover, the Specific activity in [12] is 0.95 uM min-1 (mg of protein)-1. For the same molecule, the SH level in [13] came out at 8.4 µmol/g; in [6] it was 13 µM/g.
`CC1(O)C[C@@]23CCC4c5ccoc5C=C[C@@]4(C)C2CCC1C3` (stereo partly specified): the Specific activity (uM min-1 (mg of protein)-1) turned out to be 0.92 in [9], 2.59 in experiment [1], 0.24 in [11] and 1.34 in [15]. The Ratio in [2] was 4.5; in experiment [3], 0.9; in experiment [10] it was 1.4; in experiment [4], 1.2; in experiment [5], 1.8; in [14], 0.8. Besides, the SH level in [16] came to 8.3 µM/g; in experiment [13], 7.7 µmol/g.
Regarding `C[C@@]12CCc3occc3C1CC[C@@]13CC(CCC12)C(O)(CO)C3` (stereo partly specified), the Specific activity (uM min-1 (mg of protein)-1) is 0.91 in experiment [9], 3.35 in [1], 0.26 in [11] and 1.36 in [15]. Also, the Ratio in experiment [2] was found to be 3.8; in experiment [3] it was 2; in experiment [10], 1.2; in [4] it was 1.5; in [5], 2; in experiment [14] it was 1. Besides, the SH level in experiment [6] was determined as 14.9 µM/g; in experiment [7], 7.9 µmol/g.
